Experimental data as given in ChEMBL document CHEMBL1124233, “Clofazimine analogues active against a clofazimine-resistant organism” (J Med Chem, 1988).

Assays:
Assay type in all cases: functional, organism-based
[1] = tested on: Mycolicibacterium smegmatis; test: Concentration for complete inhibition of growth against rifampicin resistant Mycobacterium smegmatis 607 strain in vitro; Precipitation
Procedure, shortened: (§1)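 M. smegmatis ATCC607-derived strains (one of three used, including a dapsone-sensitive one) were grown in modified Kirchner's medium with 0.5% Tween 80, inoculated with 10^5 viable cells. Drugs were added in DMSO (2% final). Roller tubes were incubated at 37 °C for 72 h. Growth was read as spectrophotometric transmission.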

[2] = tested on: Mycolicibacterium smegmatis; test: Concentration for 100% inhibition of growth of dapsone sensitive Mycobacterium smegmatis 607 strain in vitro; procedure, shortened: as §1
[3] = tested on: Mycolicibacterium smegmatis; test: Concentration for complete inhibition of growth against clofazimine resistant Mycobacterium smegmatis 607 strain in vitro; Precipitation
Procedure, shortened: (§2)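 Strain: 20× step-up clofazimine-resistant mutant of M. smegmatis ATCC607. 10^5 viable cells inoculated into modified Kirchner's medium with 0.5% Tween 80. Drugs were added in DMSO (2% final in all tubes). Roller tubes were incubated at 37 °C for 72 h. Growth was read as optical transmission in a spectrophotometer.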

[4] = tested on: Mycolicibacterium smegmatis; test: 100% inhibition of growth of clofazimine resistant Mycobacterium smegmatis 607 strain in vitro; procedure, shortened: as §2
[5] = tested on: Mycolicibacterium smegmatis; test: 100% inhibition of growth of rifampicin resistant Mycobacterium smegmatis 607 strain in vitro; procedure, shortened: as §1

| Structure (SMILES) | Concentration [1] [µg/mL] | Concentration [2] [µg/mL] | Concentration [3] [µg/mL] | Concentration [4] [µg/mL] | Concentration [5] [µg/mL] |
| --- | --- | --- | --- | --- | --- |
| CCOc1ccc(Nc2cc3nc4ccccc4n(-c4ccc(OCC)cc4)c-3cc2=N)cc1 | 50 | 6 | 100 | – | – |
| c1ccc(Nc2cc3nc4ccccc4n(-c4ccccc4)c-3c/c2=N\CCN2CCCC2)cc1 | – | 0.4 | – | 2 | 0.4 |
| Clc1ccc(Nc2cc3nc4ccccc4n(-c4ccc(Cl)cc4)c-3c/c2=N\CC2CCCCC2)cc1 | – | 3 | – | 100 | 3 |
| CCC(CO)/N=c1\cc2n(-c3ccccc3)c3ccccc3nc-2cc1Nc1ccccc1 (stereo not given) | – | 2 | – | 100 | 30 |
| CCNCCC/N=c1\cc2n(-c3ccc(Cl)cc3)c3ccccc3nc-2cc1Nc1ccc(Cl)cc1 | – | 0.2 | – | 1 | 0.2 |
